High-throughput results: PubChem, The Scripps Research Institute Molecular Screening Center
This is a sample that favours compounds with a hit; in the whole collection about 2.5% have one here.
TCR-CD3 inh – human TCR-CD3 binding inhibition; TAMRA-labeled TCR probe fluorescence, biochemical; inhibition, % at 9.4 µM; 360,000 tested, 0.37% active; in the data active = inhibition above about 19%;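 note: recombinant mutant TCR 2C K166C tagged with TAMRA read by polarization; 0% = receptor in buffer alone and 100% = receptor with positive control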
SIAE inh – human SIAE inhibition, primary screen; SIAE FP-Rh probe binding, fluorescence polarization; 370,000 tested, 0.69% active; inhibition, % at 9.66 µM; AID 1053197;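 active = inhibition above a cutoff: mean of compounds within the control limits plus 3 SD of those, cut at about 17% in these data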;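 note: 0% = plate median of compound wells and 100% = probe without SIAE protein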
Target sequence (Q9HAT2 whole entry, looked up): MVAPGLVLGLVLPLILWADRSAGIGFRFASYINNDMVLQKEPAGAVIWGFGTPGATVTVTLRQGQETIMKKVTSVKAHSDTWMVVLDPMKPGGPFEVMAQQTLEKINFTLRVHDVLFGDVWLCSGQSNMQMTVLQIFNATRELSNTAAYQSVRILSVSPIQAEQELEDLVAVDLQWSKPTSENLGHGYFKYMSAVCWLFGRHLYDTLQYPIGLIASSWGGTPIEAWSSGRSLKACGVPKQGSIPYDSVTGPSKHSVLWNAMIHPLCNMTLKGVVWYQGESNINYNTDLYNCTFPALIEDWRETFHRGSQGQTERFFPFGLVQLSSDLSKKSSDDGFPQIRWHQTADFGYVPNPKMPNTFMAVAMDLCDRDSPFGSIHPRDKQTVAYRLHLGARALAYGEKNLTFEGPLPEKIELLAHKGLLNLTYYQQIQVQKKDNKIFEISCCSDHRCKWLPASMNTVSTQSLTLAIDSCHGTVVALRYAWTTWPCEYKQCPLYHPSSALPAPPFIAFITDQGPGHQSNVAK
mABHD4 FP – inhibitors of mouse ABHD4. Q8VD66. purified mABHD4, FP-Rh probe fluorescence polarization. inhibition, % at 8.92 µM. 370,000 tested, 0.54% active;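 active = inhibition exceeding the mean over every tested compound plus 3 SD, cut at about 30% in these data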;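 note: 0% = plate median of compound wells and 100% = S159A mutant with DMSO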
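Test system: mouse ABHD4 enzyme, wild type. Reagent: FP-Rh fluorescent activity-based probe, added after compound pre-incubation. Timing: pre-incubation 45 min, probe exposure 60 min, at 25 °C. Technique: FP readout, ex 525 nm / em 598 nm. Benchmarks: high control S159A mutant with DMSO, low control median of compound wells.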
rCAG binder – r(CAG) repeat RNA binding. TO-PRO-1 dye displacement fluorescence. inhibition, % at 3 µM. 370,000 tested, 1.3% active;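 active = inhibition above the plate cutoff, the mean of all test compounds on that plate plus 3 SD, cut at about 35% in these data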;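 note: 0% = DMSO alone and 100% = 100 µM mitoxantrone as full dye displacement; higher means more dye released from RNA so lower well fluorescence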
HTRA1 inh – inhibitors of human serine peptidase HTRA1; Q92743; recombinant HTRA1, FP-rhodamine activity-based probe, fluorescence polarization; inhibition, % at 5.96 µM; 340,000 tested, 0.5% active; in the data active = inhibition above about 36%;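 note: 0% = enzyme with DMSO and 100% = wells lacking enzyme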
rCAG binder conf – r(CAG) RNA repeat binding, confirmation. AID 652065. shares compounds with rCAG binder. TO-PRO-1 dye displacement fluorescence. 4,300 tested, 70% active. inhibition, % at 3 µM;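 active = inhibition above a per-plate cutoff, the mean inhibition of sample wells plus 3 SD, cut at about 35% in these data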;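 note: loss of TO-PRO-1 fluorescence as compound displaces dye from 1x1 AA loop RNA; 0% = DMSO only wells and 100% = 100 µM mitoxantrone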
DNA CAG counter – counter-screen for rCAG RNA binders: DNA CAG dye complex inhibitors; inhibition, % at 3 µM; AID 652068; shares compounds with rCAG binder; 4,300 tested, 94% active; d(CAG) DNA oligo TO-PRO-1 dye displacement, fluorescence;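 active = inhibition above its plate's cutoff, the mean test-well inhibition plus 3 SD, cut at about 4.8% in these data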;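 note: 0% = DNA dye mix with DMSO and 100% = 100 µM mitoxantrone; hits displace the dye from DNA and so lower well fluorescence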
dCAG dye DR – disrupts DNA CAG TO-PRO-1 complex in dose response; shares compounds with rCAG binder; 250 tested, 20% active; DNA CAG/GTC duplex TO-PRO-1 dye displacement fluorescence; IC50, µM; in the data active = IC50 below about 10 µM
mABHD4 conf – confirmation of mouse ABHD4 inhibitors. shares compounds with mABHD4 FP. purified mABHD4, FP-Rh probe fluorescence polarization. inhibition, % at 8.92 µM. 1,800 tested, 55% active. AID 720658;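 active = mean inhibition across replicates above the hit cutoff set in the primary screen, cut at about 30% in these data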;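 note: 0% = wild-type ABHD4 with DMSO and 100% = catalytically dead S159A mutant with DMSO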
* hit, by the source's call; i = inactive; . = no result given.

SMILES | TCR-CD3 inh | SIAE inh | mABHD4 FP | rCAG binder | HTRA1 inh | rCAG binder conf | DNA CAG counter | mABHD4 conf | others
N#CC1=C(N)n2c(s/c(=C\c3ccco3)c2=O)=C(C#N)C1c1ccco1 (centres undefined) | 7.4 | 6.5 | 31.7* | 53.8* | 19.6 | 37.6* | 18.0* | -19.8 | dCAG dye DR=i
CC1CC(C)CN(C(=O)CSC2=Nc3ccccc3C3=NC(Cc4c[nH]c5ccccc45)C(=O)N23)C1 (centres undefined) | . | . | . | . | -9.0 | . | . | .
CCOc1ccc(NC(=O)CCC(=O)NNS(=O)(=O)c2ccccc2[N+](=O)[O-])cc1 | -1.9 | 3.0 | 3.2 | 3.2 | 0.3 | . | . | .
Cc1ccc(NC(=O)C(NC2CCCC2)c2ccccc2)cc1Cl (centres undefined) | -0.1 | -2.8 | -3.6 | -5.2 | -25.8 | . | . | .
O=C(Cc1ccc(NC(=O)C2CCCN(C(=O)C3CCCC3)C2)cc1)Nc1cccc(C(=O)N2CCCCC2)c1 (centres undefined) | -2.3 | -6.5 | -1.9 | 1.6 | -3.4 | . | . | .
O=C1/C(=C/c2ccco2)SC(=S)N1CC1CCCO1 (centres undefined) | -10.6 | 8.7 | 32.4* | 46.1* | . | 16.3 | 8.6* | 5.1
C=CCOc1ccc(C(c2c(C(=O)O)[nH]c3ccccc23)c2c(C(=O)O)[nH]c3ccccc23)cc1 | 4.7 | 2.2 | 55.3* | 92.2* | 10.2 | 82.2* | 51.0* | 52.8*
Cc1ccc(S(=O)(=O)N2CCC(C(=O)Nc3nnc(-c4ccc(F)cc4)s3)CC2)cc1 | 1.0 | -1.9 | 4.2 | 0.4 | 0.7 | . | . | .
COc1cc(/C=N/NC(=O)C(Cc2c[nH]c3ccccc23)NC(=O)OCc2ccccc2)cc([N+](=O)[O-])c1O (centres undefined) | 0.5 | 64.5* | 45.4* | 83.4* | 30.0 | 81.0* | 47.5* | 91.8*
COc1cc(NS(=O)(=O)c2ccc(NC(=S)NC(=O)c3ccc(F)c(F)c3)cc2)nc(OC)n1 | -2.4 | -5.3 | 0.1 | 49.3* | -6.9 | 53.9* | 11.9* | . | dCAG dye DR=>29.9
COCc1cc(=O)n2[nH]c(-c3ccco3)cc2n1 | -3.7 | -6.9 | 7.2 | 5.0 | 5.8 | . | . | .
O=C(O)c1[nH]c2ccccc2c1C(c1ccccc1)c1c(C(=O)O)[nH]c2ccccc12 | 9.0 | 6.8 | 31.8* | 70.4* | 9.8 | 47.1* | 14.8* | 38.2*
CCCCN1Cc2c(nc3cc(-c4ccco4)[nH]n3c2=O)C1=O | -0.7 | -0.9 | 35.4* | 66.2* | 11.1 | 9.4 | 2.3 | 1.1
O=C(Nc1ccc(S(=O)(=O)Nc2ncccn2)cc1)c1ccccc1NS(=O)(=O)c1ccc(F)cc1 | -1.9 | -7.6 | -0.4 | 59.8* | -1.8 | 29.1 | 6.5* | .
CC[C@@H]1C=C(C(=O)O)[C@H](c2ccc(C)cc2)N1S(=O)(=O)c1ccc(C)cc1 | -4.1 | -4.5 | -2.4 | 8.7 | 4.2 | . | . | .
CC1CN(C(=O)c2cccc(S(=O)(=O)NCc3ccccc3)c2)CC(C)O1 (centres undefined) | 3.7 | 0.7 | -5.9 | -1.8 | -6.7 | . | . | .
C/C(=N\Nc1nc2ccccc2s1)c1ccc(Br)s1 | 4.0 | 5.1 | 32.7* | 35.4* | 33.3 | 16.8 | 8.7* | 6.2
CN1C(=O)c2ccccc2Cc2c(NCc3ccccc3)ncnc21 | 3.5 | 12.6 | -1.6 | 3.0 | 2.6 | . | . | .
CC(C(=O)O)N1C(=O)/C(=C/C=C/c2ccco2)SC1=S (centres undefined) | 1.9 | 5.2 | 37.1* | 83.2* | 28.1 | 79.1* | 41.4* | 14.8
CCCCCNC(=O)c1ccc2c(=O)[nH]c3c(C(=O)NCC4CCCO4)sc(=S)n3c2c1 (centres undefined) | 11.6 | -0.6 | 32.3* | 58.9* | 9.4 | 85.8* | 61.7* | 40.1*
O=C(CCCN1C(=O)/C(=C/c2ccco2)SC1=S)Nc1ccccc1C(=O)O | 4.3 | 6.7 | 32.1* | 87.6* | 5.2 | 83.4* | 49.4* | -26.2
